Rows were chosen to be rich in hits. Some 2% of all compounds tested hit in one or more screens of this group.
M1 antag = human CHRM1 antagonism; P11229; CHO-K1 hM1, Fluo-8 calcium fluorescence, ACh EC80 antagonist; inhibition, % at 3 µM; hit rate 1.3% among 360,000;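 active = percent inhibition above its own plate's cutoff, namely the mean of that plate's compound wells plus 3 SD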;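 also: peak over basal fluorescence ratio during 140 s after agonist addition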
Target sequence (P11229 whole entry, looked up): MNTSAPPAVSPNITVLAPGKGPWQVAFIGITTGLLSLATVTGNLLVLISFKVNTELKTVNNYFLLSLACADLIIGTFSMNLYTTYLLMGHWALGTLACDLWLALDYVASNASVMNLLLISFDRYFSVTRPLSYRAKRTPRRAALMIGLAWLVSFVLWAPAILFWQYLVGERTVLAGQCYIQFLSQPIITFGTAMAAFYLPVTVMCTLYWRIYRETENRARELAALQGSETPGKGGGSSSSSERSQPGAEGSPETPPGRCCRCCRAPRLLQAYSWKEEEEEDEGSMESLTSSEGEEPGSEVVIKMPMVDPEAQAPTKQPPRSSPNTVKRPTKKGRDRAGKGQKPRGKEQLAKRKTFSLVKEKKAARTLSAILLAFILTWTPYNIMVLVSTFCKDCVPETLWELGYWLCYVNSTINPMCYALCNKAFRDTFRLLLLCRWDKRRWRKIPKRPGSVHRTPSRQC
M5 PAM = CHRM5 positive allosteric modulation | P08912 | hit rate 0.3% among 360,000 | CHO-K1 hM5, Fluo-8 calcium, ACh EC20 PAM; 0% = ACh EC20, 100% = ACh EC100 | activation, % at 3 µM;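 active = activation above the run cutoff, the mean activation of all test compounds plus 3 SD, cut at about 18% in these data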
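Test system: CHO-K1 hM5 cells / Doses: single-point, 3 µM nominal / Times: Post-acetylcholine fluorescence recording 140 s / Technique: Fluo-8 calcium fluorescence / Measure: Max/basal fluorescence ratio as % of EC20–EC100 ACh window / Benchmarks: low control EC20 acetylcholine (0%), high control EC100 acetylcholine (100%) / Replicates: one well per compound, no replicates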
CHRM5 agonist = CHRM5 agonism in calcium assay. activation, % at 3 µM. hit rate 0.19% among 360,000. P08912. CHO-K1 hM5 cells, Fluo-8 calcium fluorescence; 0% DMSO wells, 100% maximal acetylcholine response;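 active = activation above the run's mean over test compounds plus 3 SD, cut at about 23% in these data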;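 also: signal is peak over basal fluorescence ratio across the kinetic read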
CHRM1 agonist = activates human CHRM1 receptor. CHO-K1 hM1, Fluo-8 calcium fluorescence, agonist mode; 0% DMSO, 100% acetylcholine EC100. activation, % at 3 µM. hit rate 0.33% among 360,000. AID 588814;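 active = activation above the run's mean compound activation plus 3 SD, cut at about 16% in these data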;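 also: peak over basal fluorescence ratio within a 140 s kinetic read after compound addition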
M5 antag = blocks acetylcholine activation of human M5 receptor; P08912; CHO-hM5 cells, Fluo-8 calcium fluorescence, ACh EC80; inhibition, % at 3 µM; hit rate 0.59% among 360,000;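 active = inhibition above a per-plate cutoff, the mean of that plate's test compounds plus 3 SD, cut at about 27% in these data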
CHRM1 PAM = potentiates human M1 receptor response to acetylcholine. P11229. CHO-K1 hM1, Fluo-8 calcium fluorescence, ACh EC20; 0% = ACh EC20, 100% = maximal ACh. activation, % at 3 µM. hit rate 0.088% among 360,000; in the data active = activation above about 19%, passing the limit was not always enough
Large screens that a line does not name were inactive; ! = not active in a repeat.

Cc1ccccc1OCCCCc1c(C)n[nH]c1C	M1 antag 29
C[C@H](NC(=O)c1ncn2c1C(=O)N[C@@H](C)C2)c1ccccc1	none
CCCCNC(=S)N(C)/N=C/c1ccc(OCC(=O)Nc2ccc(OC)cc2)c(OC)c1	M1 antag 34
COc1ccccc1N1CC(C)(C)C(=O)N(C(=O)c2ccc(C)cc2)C1=S	none
Cc1ccc(OCCn2cnc3cc([N+](=O)[O-])ccc3c2=O)cc1	none
S=c1[nH]nc(CN2CCCC2)n1Cc1ccccc1	M1 antag 44
CCCCN1CC(N2CCN(Cc3ccccc3)CC2)CS1(=O)=O (stereo not given)	none
CCN(c1ccc(NC(=O)COC(=O)c2ccc(S(=O)(=O)N3CCCC3)cc2)cc1)C(C)C	M1 antag 68
C[C@@H]1CN([C@H](C)CO)C(=O)CCCn2nncc2CO[C@@H]1CN(C)C(=O)CCC(F)(F)F	none
O=C(c1ccc(S(=O)(=O)Nc2ccc(F)cc2)cc1)N1CCN(c2ccccn2)CC1	M1 antag 37
Cc1ccc(NC(=O)N2C3CCCC2CC(NC(=O)C(C)(C)C)C3)cc1 (stereo not given)	none
COc1ccc(NC(=O)COc2ccc(/C=N/O)cc2OC)cc1	none
Oc1ccccc1N1CCN(C(=S)Nc2ccc(SC(F)F)cc2)CC1	none
Cc1nc2c(OCc3cc(Cl)cc(Cl)c3)cccn2c1N(C)C(=O)CCC1CCCC1	M1 antag 38
Cc1noc(C)c1CSCC(=O)N1CCN(c2ccc([N+](=O)[O-])cc2)CC1	M1 antag 58, M5 antag 29
CC1(C)Cc2cccc(OCC(=O)NCc3ccccc3F)c2O1	M1 antag 29
Cc1ccc(NS(=O)(=O)c2ccc(C(=O)N3CC(C)CC(C)C3)cc2)cc1 (stereo not given)	M1 antag 53, CHRM5 agonist 56, CHRM1 agonist 60, M5 antag 31
CN(C)c1ccc(-c2cccc3nccn23)cc1	none
CCCCNc1c(-c2ccc(OC)c(SC3CCCCC3)c2)nc2cc(C)ccn12	none
CSc1ccc(C(O)c2ncc(-c3cccc(F)c3)[nH]2)cc1 (stereo not given)	none
O=C1NC[C@@H](CCCCN2C[C@H](Cc3ccc(O)cc3)N(CCc3ccccc3)C(=O)C2=O)N(CCc2ccccc2)C1=O	none (no result: M1 antag, CHRM1 agonist, CHRM1 PAM)
COCCN1C(=O)/C(=C/c2ccc(N3CCCC3)cc2C)SC1=S	M1 antag 31
Cc1n[nH]c(C)c1CCCCOc1ccccc1[N+](=O)[O-]	M5 antag 34
Cc1ccc(NC2=NC(c3ccccc3)n3c(nc(C)cc3=O)N2)c(C)c1 (stereo not given)	none
CC(=O)c1cc(F)ccc1OCC(=O)N1CCCc2ccccc21	none
Cc1ccc(-n2nc(-c3ccc(OC(F)(F)F)cc3)cc2N)cc1C	none
S=C(NCc1ccco1)Nc1ccc(Cl)c(Cl)c1	none
O=C(/C=C/c1ccccc1)CCN1CCCCC1	none
CC(C)CC(=O)N1CCC(N(CCc2ccccc2)Cc2ccccc2)CC1	M1 antag 57
CCCCCNc1ncnc2c(C)[nH]nc12	none
CN1CCN(C2Cc3cc(F)ccc3Sc3ccc(Cl)cc32)CC1 (stereo not given)	M1 antag 100, M5 antag 80
S=C(NCc1ccc(Cl)cc1)Nc1ccccc1Cl	none
Fc1ccccc1C1c2[nH]c3ccccc3c2CCN1CCCn1cccn1 (stereo not given)	M1 antag 38
CN1CCC(N(C)C(=S)Nc2ccc(SC(F)F)cc2)CC1	CHRM1 agonist 18
CCOC(=O)CN1N=C(/C=C/c2ccc(OCC)cc2)CCC1=O	none
COc1ccccc1CNc1nc(NCc2ccccc2)nc2ccsc12	CHRM5 agonist 36, M5 antag 76
CCN(CC)CCCOC(=O)C1(c2ccccc2)CCCC1	M1 antag 99, M5 antag 99
CCc1nc2ccc(C(=O)NCC3CCCCC3)cn2c1N(CCC(C)C)CCN(C)C	none
COc1ccc(CCC(=O)NCC(c2ccco2)N2CCc3ccccc32)cc1 (stereo not given)	none
CCCCn1c(Cc2ccccc2)n[nH]c1=S	M1 antag 86, M5 antag 39
O=C(CN1CCCCC1)N1c2ccccc2CCc2ccccc21	M1 antag 93, M5 antag 49
O=C(NNC(=O)c1ccc([N+](=O)[O-])cc1)c1ccc(Br)cc1	none
Cc1nc2c(OCc3ccc(C(F)(F)F)cc3)cccn2c1N(C)CC1CC1	M1 antag 36
CNc1nc(NCCOc2ccccc2)c2sccc2n1	none
O=C(CSc1nc(=O)n(CCCN2CCOCC2)c2c1CCCC2)Nc1cccc(F)c1	M1 antag 30
CC(C)NC(=S)N1CCN(C/C=C/c2ccccc2)CC1	none
O=C(NCCCn1ccnc1)c1[nH]c(C(F)(F)F)nc1-c1ccccc1	none
CCCCn1cc(C(=O)c2cc(Br)ccc2O)cc(C#N)c1=O	M5 antag 29
COc1cccc(N2CCN(c3ncnc4c3cnn4-c3ccc(C)cc3C)CC2)c1	M1 antag 64, M5 antag 47
Cc1cc(N2C(=O)c3ccc(C(=O)Nc4ccccc4O)cc3C2=O)no1	M5 antag 28
O=Nc1c(O)n(Cc2ccccc2)c2ccccc12	CHRM1 agonist 16
Cc1cc(C)c(OCC(=O)Nc2cccc(NC(=O)c3ccco3)c2)c(Br)c1	none
Cc1c(Cl)c([N+](=O)[O-])nn1CC(=O)Nc1c(C)n(C)n(-c2ccccc2)c1=O	M1 antag 28
CCc1cc(=O)oc2cc(OCC(=O)O)c(Cl)cc12	M5 PAM 20
O=C(O)CCC(=O)NNc1ncnc2ccccc12	none
C=CCNC(=O)c1ccc(CN2CCC(Cc3ccccc3)CC2)cc1	M1 antag 74
S=c1[nH]nc(COc2ccccc2)n1Cc1ccccc1	none
O=C(Nc1ccccc1)Nc1ncc([N+](=O)[O-])s1	M5 antag 28
